Experimental data gathered from unrelated publications.
Lines come from different studies, so protocols differ.

Compound | test | system | conditions | quantity | value
CC[C@H](C)[C@H](NC(=O)[C@@H]1CCCN1C(=O)CNC(=O)[C@H](Cc1ccccc1)NC(=O)[C@H](CC(N)=O)NC(=O)[C@H](CC(N)=O)NC(=O)[C@H](CO)NC(=O)[C@H](CO)NC(=O)[C@H](Cc1c[nH]cn1)NC(=O)[C@H](CCCNC(=N)N)NC(=O)[C@H](CC(C)C)NC(=O)[C@H](Cc1ccccc1)NC(=O)[C@H](CCC(=O)O)NC(=O)[C@H](C)NC(=O)[C@H](CC(C)C)NC(=O)[C@H](CCCNC(=N)N)NC(=O)[C@H](CCC(N)=O)NC(=O)[C@@H](NC(=O)[C@H](C)NC(=O)[C@@H]1CSSC[C@H](NC(=O)[C@H](CCCCN)NC(=O)CC[C@H](NC(=O)CCCCCCCCCCCCCCCCCCC(=O)O)C(=O)O)C(=O)N[C@@H](CC(N)=O)C(=O)N[C@@H]([C@@H](C)O)C(=O)N[C@@H](C)C(=O)N[C@@H]([C@@H](C)O)C(=O)N1)[C@@H](C)O)C(=O)N[C@@H](CC(C)C)C(=O)N1CCC[C@H]1C(=O)N1CCC[C@H]1C(=O)N[C@H](C(=O)N[C@@H](CC(N)=O)C(=O)N[C@H](C(=O)NCC(=O)N[C@@H](CO)C(=O)N[C@@H](CC(N)=O)C(=O)N[C@H](C(=O)N1CCC[C@H]1C(N)=O)[C@@H](C)O)C(C)C)[C@@H](C)O | – | cynomolgus monkey, plasma | subcutaneous, 20 nmol/kg, single dose | AUC(0-inf) | 39.3 µM·h
COC1=CC(c2ccc[nH]2)=N/C1=C\c1[nH]c(Cc2ccc(OC(F)(F)F)cc2)cc1Cc1ccc(OC(F)(F)F)cc1 | – | male CD-1 mouse, plasma | oral, 40 mg/kg, single dose | MRT(0-t) | 23.1 h
CCOC(=O)C1=C(CN2CCC[C@@H]2C(=O)Nc2ccc(B(O)O)cc2)NC(c2nccs2)=N[C@H]1c1ccc(F)cc1Br | – | CD-1 mouse, plasma | intravenous, 2 mg/kg | MRT(0-inf) | 0.57 h
NCc1cc2c(cc1F)C(=O)N(C1CCC(=O)NC1=O)C2 (stereo not drawn) | – | male cynomolgus monkey, plasma | oral, 0.3 mg/kg | AUC(0-inf) | 5.5 ng·h/mL
Cc1nc2ccc(OCc3ccc(C(F)(F)F)cc3)cc2[nH]1 | – | male BALB/c mouse, plasma | intravenous, 1 mg/kg | MRT(0-inf) | 1.54 h
CCCCCCOc1ccc2c(=O)c3c([nH]c2c1)CCCC3 | metabolic stability | human, liver microsomes | 1 µM, pH 7.4 | half-life | 15 min
OCc1nc2ccc(NCc3ccc(C(F)(F)F)cc3)cc2[nH]1 | – | male BALB/c mouse, plasma | oral, 10 mg/kg | MRT(0-inf) | 1.9 h
O=c1c2c([nH]c3cc(OCc4ccc(OC(F)(F)F)cc4)ccc13)CCCC2 | metabolic stability | human, liver microsomes | 1 µM, pH 7.4 | half-life | 37.6 min
COC1=CC(c2ccc[nH]2)=N/C1=C\c1cc(Cc2ccc(OC(F)(F)F)cc2)c(C)[nH]1.Cl | – | male CD-1 mouse, liver | oral, 40 mg/kg, single dose | MRT(0-t) | 34.8 h
